Our source for the Tm and folding enthalpy values is the array DNA melting data of Ke et al. (doi:10.1101/2024.01.08.574731).

A short description of series [1]: melting temperature; fluorescence melt of hairpins on a sequencing array, two-state fit, raised by 9.35 °C to match UV melts. The note with it: sodium 0.088 M. Summed up: (§1)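 To match UV melts, fitted temperatures were raised by 9.35 °C. These fits were bootstrapped two-state models that gave melting temperature and folding enthalpy, combined by inverse variance over four replicates. The input was normalised Cy3 fluorescence of library hairpins with annealed Cy3 and quencher oligos on a sequenced MiSeq flow cell, imaged in 50 mM Na-HEPES pH 8.0, 25 mM NaCl in 2.5 °C steps up to 60 °C.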

Series [2] is described as follows: folding enthalpy; higher = less favourable; fluorescence melt of hairpins on a sequencing array, two-state fit. The conditions noted are these: sodium 0.088 M. Summed up:
as §1

GCCCTCGGAAACGGGGGC ((((.((....)).)))): the Tm in series [1] was found to be 66.9 °C. The folding enthalpy in series [2] is -32.7 kcal/mol.
Consider GCCCTGCGAAAGCAAAGC ((..(((....)))..)), for which the Tm in series [1] came to 29.2 °C. Further, the folding enthalpy in series [2] is -6.64 kcal/mol.
As to GCCCTGCGAAAGCACAGC ((..(((....)))..)), the Tm in series [1] stood at 27.4 °C. Also, the folding enthalpy in series [2] was -8.54 kcal/mol.
With GCCCTGCGAAAGCAGTGC ((.((((....)))).)), the Tm in series [1] worked out at 58.5 °C. In series [2], the folding enthalpy is -17.3 kcal/mol.
On to GCCCTGCGAAAGCATGGC (((.(((....))).))), for which the Tm in series [1] worked out at 56.3 °C. In addition, the folding enthalpy in series [2] was -48.3 kcal/mol.
On the same counts, the results for GCCCTGCGAAAGCGGAGC ((.(.((....)).).)) are 51.5 °C and -15.5 kcal/mol.
On the same counts, the results for GCCCTGCGAAAGCTCGGC (((..((....))..))) are 46.9 °C and -19.3 kcal/mol.
The matching figures for GCCCTGCGAAAGCTGTGC ((.(.((....)).).)): 38.9 °C and -15.7 kcal/mol.
For GCCCTGGCGAAAGCCGGC (((..(((....)))))), the Tm in series [1] was 52 °C. Besides, the folding enthalpy in series [2] was -11.1 kcal/mol.
As to GCCCTGGGAAACCGGGGC ((((.((....)).)))), the Tm in series [1] worked out at 66.2 °C. In addition, the folding enthalpy in series [2] is -43.1 kcal/mol.
As for GCCCTGTCGAAAGACGGC (((..(((....)))))), in series [1], the Tm came out at 44.5 °C. Also, in series [2], the folding enthalpy is -15.4 kcal/mol.
The matching figures for GCCCTTCGAAAGAAGGC (((.(((....)))))): 52.9 °C and -21.4 kcal/mol.
With GCCGAACCGAAAGGTGGC (((..(((....)))))), in series [1], the Tm was determined as 53.1 °C. In addition, the folding enthalpy in series [2] was -26.4 kcal/mol.
Turning to GCCGAACGAAAGTTGGGC (((.(((....))).))), the Tm in series [1] was found to be 58.5 °C. Also, the folding enthalpy in series [2] was -38.8 kcal/mol.
With GCCGAAGGAAACTCCGGC ((((.((....)).)))), in series [1], the Tm is 48.3 °C. The folding enthalpy in series [2] was -28 kcal/mol.
For the sequence GCCGAAGGAAACTTCAGC ((.((((....)))).)), in series [1], the Tm came out at 32.9 °C. Also, the folding enthalpy in series [2] was -11.7 kcal/mol.
Turning to GCCGACACGAAAGTGGGC (((..(((....)))))), in series [1], the Tm worked out at 53.1 °C. The folding enthalpy in series [2] was -24.5 kcal/mol.
For GCCGACGAAAGTCAGGGC ((((((....)))..))), in series [1], the Tm was found to be 55.1 °C. For the same sequence, in series [2], the folding enthalpy was -36.8 kcal/mol.
For the sequence GCCGACGAAAGTCCCGGC ((((((....)))..))), the Tm in series [1] is 49.6 °C. For the same sequence, the folding enthalpy in series [2] is -20.9 kcal/mol.
As to GCCGACGAAAGTCTAGGC ((((((....)))..))), in series [1], the Tm is 52.7 °C. The folding enthalpy in series [2] is -34.1 kcal/mol.
For GCCGAGCGAAAGCACAGC ((.(.((....)).).)), the Tm in series [1] turned out to be 40.1 °C. The folding enthalpy in series [2] was -15.1 kcal/mol.
Turning to GCCGAGCGAAAGCGCAGC ((.(.((....)).).)), the Tm in series [1] was found to be 49.4 °C. Further, the folding enthalpy in series [2] was -14.4 kcal/mol.
Consider GCCGAGCGAAAGCGTGGC (((..((....))..))), for which the Tm in series [1] was determined as 68.3 °C. In series [2], the folding enthalpy was -25.4 kcal/mol.
On the same counts, the results for GCCGAGCGAAAGCTGGC (((.(((....)))))) are 68.6 °C and -25.1 kcal/mol.
On the same counts, the results for GCCGAGGGAAACCCCAGC ((.(.((....)).).)) are 25.2 °C and -11.3 kcal/mol.
On to GCCGAGGGAAACCCCGAC (.((.((....)).)).), for which, in series [1], the Tm was 31 °C. The folding enthalpy in series [2] was -13.8 kcal/mol.
On the same counts, the results for GCCGAGGGAAACCCCGGC ((((.((....)).)))) are 59.9 °C and -40.2 kcal/mol.
On to GCCGATGGAAACATTGGC (((.(((....))).))), for which the Tm in series [1] was 54.6 °C. In addition, the folding enthalpy in series [2] was -55.2 kcal/mol.
The matching figures for GCCGCAACGAAAGTTGGC (((..(((....)))))): 48 °C and -11.2 kcal/mol.
The matching figures for GCCGCAGGAAACCGCAGC ((.((.(....).)).)): 31.2 °C and -9.87 kcal/mol.
Consider GCCGCAGGAAACCGCGAC (.(((.(....).))).), for which the Tm in series [1] was found to be 35.9 °C. The folding enthalpy in series [2] was -15.6 kcal/mol.
The matching figures for GCCGCAGGAAACTGTGGC (((.(((....))).))): 60.3 °C and -39.4 kcal/mol.
The matching figures for GCCGCCCGAAAGGGGGC (((.(((....)))))): 68.7 °C and -18 kcal/mol.
With GCCGCCGAAAGGCAAGGC ((((((....)))..))), the Tm in series [1] was 65.5 °C. For the same sequence, the folding enthalpy in series [2] is -24.6 kcal/mol.
On the same counts, the results for GCCGCCGAAAGGCATGGC ((((((....)))..))) are 63 °C and -19.9 kcal/mol.
The matching figures for GCCGCCGAAAGGCCCGGC ((((((....)))..))): 48 °C and -17.4 kcal/mol.
On the same counts, the results for GCCGCCGAAAGGCGTGGC ((((((....)))..))) are 60.1 °C and -12.6 kcal/mol.
In the case of GCCGCCGCGAAAGCGGGC (((..(((....)))))), the Tm in series [1] turned out to be 64 °C. The folding enthalpy in series [2] was -5.71 kcal/mol.
On the same counts, the results for GCCGCGCGAAAGCACAGC ((.(.((....)).).)) are 46.9 °C and -13.6 kcal/mol.
Take GCCGCGCGAAAGCACTGC ((.(.((....)).).)): the Tm in series [1] came out at 38.2 °C. The folding enthalpy in series [2] is -18.7 kcal/mol.
The matching figures for GCCGCGCGAAAGCAGGGC (((..((....))..))): 61.5 °C and -23.1 kcal/mol.
On the same counts, the results for GCCGCGCGAAAGCGGAGC ((..(((....)))..)) are 52.5 °C and -12.8 kcal/mol.
Regarding GCCGCGCGAAAGCGGTGC ((..(((....)))..)), in series [1], the Tm was 58 °C. In addition, the folding enthalpy in series [2] was -16.2 kcal/mol.
On the same counts, the results for GCCGCGCGAAAGCTCCGC ((.(.((....)).).)) are 33.2 °C and -7.61 kcal/mol.
On the same counts, the results for GCCGCTCGAAAGAGGGC (((.(((....)))))) are 55.2 °C and -22.9 kcal/mol.
The matching figures for GCCGCTGCGAAAGCAGGC (((..(((....)))))): 65.1 °C and -9.88 kcal/mol.
Consider GCCGCTGGAAACAACGGC ((((.((....)).)))), for which the Tm in series [1] worked out at 54.3 °C. In addition, the folding enthalpy in series [2] was -37.1 kcal/mol.
As to GCCGGAGGAAACTCTGGC (((.(((....))).))), the Tm in series [1] stood at 54.8 °C. Further, in series [2], the folding enthalpy was -34.6 kcal/mol.
On the same counts, the results for GCCGGCGAAAGCCTAGGC ((((((....)))..))) are 60.1 °C and -24.5 kcal/mol.
Turning to GCCGGCGAAAGCCTGGGC ((((((....)))..))), the Tm in series [1] came out at 60 °C. Also, the folding enthalpy in series [2] was -24.5 kcal/mol.
The matching figures for GCCGGGCCGAAAGGCGGC (((..(((....)))))): 59.4 °C and -17.6 kcal/mol.
On the same counts, the results for GCCGGGCGAAAGCCTCGC ((..(((....)))..)) are 48.3 °C and -11.1 kcal/mol.
For the sequence GCCGGGCGAAAGCGGGGC (((..((....))..))), in series [1], the Tm came out at 63.3 °C. Further, in series [2], the folding enthalpy was -22.9 kcal/mol.
On the same counts, the results for GCCGGGCGAAAGCTCCGC ((.(.((....)).).)) are 45.2 °C and -13.1 kcal/mol.
On to GCCGGGCGAAAGCTCTGC ((.(.((....)).).)), for which the Tm in series [1] worked out at 41.4 °C. The folding enthalpy in series [2] was -18.5 kcal/mol.
For GCCGGGCGAAAGCTTGGC (((..((....))..))), the Tm in series [1] worked out at 65.3 °C. Besides, the folding enthalpy in series [2] was -24.4 kcal/mol.
For the sequence GCCGGGGGAAACCCCAGC ((.((((....)))).)), in series [1], the Tm is 50.3 °C. Also, in series [2], the folding enthalpy was -21.2 kcal/mol.
Consider GCCGGGGGAAACTCCGGC (((((.(....).))))), for which the Tm in series [1] was found to be 68.5 °C. Further, the folding enthalpy in series [2] is -39.3 kcal/mol.
The matching figures for GCCGGTACGAAAGTAGGC (((..(((....)))))): 48.7 °C and -24.7 kcal/mol.
With GCCGGTCGAAAGACAGGC (((.(((....))).))), the Tm in series [1] was found to be 69 °C. In addition, in series [2], the folding enthalpy was -41.7 kcal/mol.
The matching figures for GCCGGTGGAAACACCGAC (.(((((....))))).): 55.3 °C and -12.4 kcal/mol.
The matching figures for GCCGTCCGAAAGGAGGC (((.(((....)))))): 58.4 °C and -27.4 kcal/mol.
For GCCGTCGAAAGACCGGC ((((((....))).))), in series [1], the Tm was 60.5 °C. The folding enthalpy in series [2] is -36.8 kcal/mol.
As to GCCGTCGAAAGACCGGGC ((((((....)))..))), the Tm in series [1] came out at 50.3 °C. Also, the folding enthalpy in series [2] was -22.1 kcal/mol.
On the same counts, the results for GCCGTCGAAAGACTGGGC ((((((....)))..))) are 53.7 °C and -26.4 kcal/mol.
On the same counts, the results for GCCGTCGGAAACGATGGC (((.(((....))).))) are 65.5 °C and -41.1 kcal/mol.
With GCCGTCTCGAAAGAGGGC (((..(((....)))))), in series [1], the Tm was determined as 50.6 °C. In addition, in series [2], the folding enthalpy was -24.9 kcal/mol.
For the sequence GCCGTGCCGAAAGGCGGC (((..(((....)))))), the Tm in series [1] was 66.8 °C. Moreover, the folding enthalpy in series [2] is -13.9 kcal/mol.
For GCCGTGCGAAAGCATCGC ((..(((....)))..)), the Tm in series [1] turned out to be 50.2 °C. The folding enthalpy in series [2] is -11.1 kcal/mol.
On the same counts, the results for GCCGTGCGAAAGCCAGGC (((..((....))..))) are 62.8 °C and -23.9 kcal/mol.
The matching figures for GCCGTGCGAAAGCTCCGC ((.(.((....)).).)): 40.4 °C and -11.2 kcal/mol.
On the same counts, the results for GCCGTGGGAAACCACGAC (.(((((....))))).) are 52 °C and -14.8 kcal/mol.
On to GCCGTTCCGAAAGGAGGC (((..(((....)))))), for which, in series [1], the Tm came to 50.7 °C. Moreover, the folding enthalpy in series [2] is -24.4 kcal/mol.
